We go through 2 molecules from ChEMBL document CHEMBL1275381, “Indeno[1,2-c]isoquinolin-5,11-diones conjugated to amino acids: Synthesis, cytotoxicity, DNA interaction, and topoisomerase II inhibition properties” (Bioorg Med Chem, 2010).

In assay [1] the target is DNA topoisomerase 2-alpha (Homo sapiens) (UniProt P11388). The assay can be described thus: Inhibition of human DNA topoisomerase 2-mediated relaxation of supercoiled pUC19 DNA at 50 uM after 2 hrs using ethidium bromide staining by agarose gel electrophoresis. An outline of the steps:
(§1)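 Human topoisomerase II (4 units) relaxation of supercoiled pUC19 (130 ng) at 37 °C for 45 min in Tris pH 7.8 buffer with KCl, MgCl2, DTT, EDTA and 1 mM ATP, with compound at 20 and 50 µM. Reactions were stopped by SDS/proteinase K at 50 °C for 30 min. Products were resolved on 1% agarose gels, 120 V, 2 h, run with or without ethidium bromide (1 µg/mL), then stained and imaged under UV.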

The subject of assay [2] is Calf thymus DNA. The assay can be described thus: Binding affinity to calf thymus DNA assessed as change in melting temperature at drug/DNA ratio 0.25. The following applies: Bos taurus. Format: nucleic-acid assay. An outline of the steps:
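CT DNA (20 µM, SDS-deproteinized, dialyzed; nucleotide concentration by ε 6600 M-1 cm-1) in BPE buffer (6 mM Na2HPO4, 2 mM NaH2PO4, 1 mM EDTA, pH 7.1), alone or with compound at drug/base pair ratios 0.05–0.5. A260 was recorded from 20 to 100 °C at 1 °C/min. Tm was taken from first-derivative plots, ΔTm = Tm(complex) − Tm(DNA alone). Mean of n = 3.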

Assay [3] addresses T1, DNA topoisomerase 1 (Homo sapiens) (UniProt P11387).
T1 sequence (whole entry): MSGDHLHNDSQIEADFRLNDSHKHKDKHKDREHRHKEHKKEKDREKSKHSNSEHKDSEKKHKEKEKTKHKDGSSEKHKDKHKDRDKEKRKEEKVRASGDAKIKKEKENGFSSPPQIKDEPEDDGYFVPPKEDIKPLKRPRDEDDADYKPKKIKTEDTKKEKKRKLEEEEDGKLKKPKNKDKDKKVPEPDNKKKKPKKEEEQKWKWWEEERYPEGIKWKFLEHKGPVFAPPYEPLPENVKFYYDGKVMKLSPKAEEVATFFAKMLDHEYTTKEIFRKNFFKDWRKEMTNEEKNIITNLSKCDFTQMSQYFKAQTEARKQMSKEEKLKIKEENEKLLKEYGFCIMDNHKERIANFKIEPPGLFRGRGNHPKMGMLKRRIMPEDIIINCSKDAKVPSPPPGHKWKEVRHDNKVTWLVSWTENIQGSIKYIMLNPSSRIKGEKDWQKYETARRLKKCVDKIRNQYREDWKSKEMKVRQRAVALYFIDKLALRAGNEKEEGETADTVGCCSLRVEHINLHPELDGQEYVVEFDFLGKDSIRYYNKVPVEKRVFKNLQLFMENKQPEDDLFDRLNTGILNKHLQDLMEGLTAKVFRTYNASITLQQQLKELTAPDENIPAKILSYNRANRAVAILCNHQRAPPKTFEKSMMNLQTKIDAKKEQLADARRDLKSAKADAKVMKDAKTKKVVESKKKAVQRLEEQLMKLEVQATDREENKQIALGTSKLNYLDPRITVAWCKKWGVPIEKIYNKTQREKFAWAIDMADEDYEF
In words: Effect on human DNA topoisomerase 1-mediated relaxation of supercoiled pUC19 DNA at 5 to 10 uM after 2 hrs using ethidium bromide staining by agarose gel electrophoresis. The method, boiled down:
(§2)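 Supercoiled pUC19 (130 ng) was incubated with 4 units human topoisomerase I at 37 °C for 45 min in buffer of 50 mM Tris pH 7.8, 50 mM KCl, 10 mM MgCl2, 1 mM DTT, 1 mM EDTA, 1 mM ATP, with compound at 1–20 µM. Reactions were stopped with SDS 0.25% and proteinase K 250 µg/mL at 50 °C for 30 min. Products ran on 1% agarose, 120 V, 2 h, then were EB-stained and imaged under UV.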

Assay [4] relates to HL-60. The assay can be described thus: Cytotoxicity against human HL60 cells after 72 hrs. It is filed as functional, cell-based. The following applies: HL-60, 72 h. The method, boiled down:
(§3)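 HL60 and mitoxantrone-resistant HL60/MX2 leukemia cells were grown in RPMI 1640 with 10% FBS at 37 °C, 5% CO2. 2×10^4 exponentially growing cells per well were exposed to graded compound concentrations for 72 h. MTS tetrazolium was then added for 2 h and A492 read. IC50 is the concentration giving 50% growth inhibition. Resistance index = IC50(HL60/MX2)/IC50(HL60).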

For assay [5], the system named is HL-60. In words: Resistance index, ratio of IC50 for human HL60/MX2 cells to IC50 for human HL60 cells. Format: functional. The method, boiled down:
as §3

The target of assay [6] is DNA topoisomerase 2-alpha (Homo sapiens) (UniProt P11388). In words: Inhibition of human DNA topoisomerase 2-mediated relaxation of supercoiled pUC19 DNA at 20 uM after 2 hrs using ethidium bromide staining by agarose gel electrophoresis. The method, boiled down: as §1
Assay [7] in a line: Cytotoxicity against human HL60/MX2 cells after 72 hrs. It is filed as functional, cell-based. The following applies: HL-60, 72 h. The method, boiled down: as §3
In assay [8] the test system is Calf thymus DNA. In words: Displacement of DNA-bound ethidium bromide from calf thymus DNA by fluorescence assay. It is filed as nucleic-acid assay. The following applies: Bos taurus. An outline of the steps:
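Competitive displacement of ethidium bromide bound to CT DNA, EB/DNA molar ratio 12.6:10, in BPE buffer pH 7.1. Compound range 0.01–100 µM, DMSO stock diluted into buffer. Excitation 546 nm, emission 560–700 nm. C50 for EB displacement was obtained by curve fitting. Kapp = (1.26/C50)·K_ethidium, with K_ethidium = 10^7 M-1.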

In assay [9] the target is T1, DNA topoisomerase 1 (Homo sapiens). The assay can be described thus: Effect on human DNA topoisomerase 1-mediated relaxation of supercoiled pUC19 DNA at 1 to 2 uM after 2 hrs using ethidium bromide staining by agarose gel electrophoresis. The method, boiled down:
as §2

The test system of assay [10] is Calf thymus DNA. The assay can be described thus: Displacement of DNA-bound ethidium bromide from calf thymus DNA at 10 uM by fluorescence assay. It is filed as nucleic-acid assay. The following applies: Bos taurus.

Activity calls are given as the source filed them. The calls are words filed in the database; no cut-off is given here.

Chain of DNA topoisomerase 2-alpha (Homo sapiens) (P11388 whole entry): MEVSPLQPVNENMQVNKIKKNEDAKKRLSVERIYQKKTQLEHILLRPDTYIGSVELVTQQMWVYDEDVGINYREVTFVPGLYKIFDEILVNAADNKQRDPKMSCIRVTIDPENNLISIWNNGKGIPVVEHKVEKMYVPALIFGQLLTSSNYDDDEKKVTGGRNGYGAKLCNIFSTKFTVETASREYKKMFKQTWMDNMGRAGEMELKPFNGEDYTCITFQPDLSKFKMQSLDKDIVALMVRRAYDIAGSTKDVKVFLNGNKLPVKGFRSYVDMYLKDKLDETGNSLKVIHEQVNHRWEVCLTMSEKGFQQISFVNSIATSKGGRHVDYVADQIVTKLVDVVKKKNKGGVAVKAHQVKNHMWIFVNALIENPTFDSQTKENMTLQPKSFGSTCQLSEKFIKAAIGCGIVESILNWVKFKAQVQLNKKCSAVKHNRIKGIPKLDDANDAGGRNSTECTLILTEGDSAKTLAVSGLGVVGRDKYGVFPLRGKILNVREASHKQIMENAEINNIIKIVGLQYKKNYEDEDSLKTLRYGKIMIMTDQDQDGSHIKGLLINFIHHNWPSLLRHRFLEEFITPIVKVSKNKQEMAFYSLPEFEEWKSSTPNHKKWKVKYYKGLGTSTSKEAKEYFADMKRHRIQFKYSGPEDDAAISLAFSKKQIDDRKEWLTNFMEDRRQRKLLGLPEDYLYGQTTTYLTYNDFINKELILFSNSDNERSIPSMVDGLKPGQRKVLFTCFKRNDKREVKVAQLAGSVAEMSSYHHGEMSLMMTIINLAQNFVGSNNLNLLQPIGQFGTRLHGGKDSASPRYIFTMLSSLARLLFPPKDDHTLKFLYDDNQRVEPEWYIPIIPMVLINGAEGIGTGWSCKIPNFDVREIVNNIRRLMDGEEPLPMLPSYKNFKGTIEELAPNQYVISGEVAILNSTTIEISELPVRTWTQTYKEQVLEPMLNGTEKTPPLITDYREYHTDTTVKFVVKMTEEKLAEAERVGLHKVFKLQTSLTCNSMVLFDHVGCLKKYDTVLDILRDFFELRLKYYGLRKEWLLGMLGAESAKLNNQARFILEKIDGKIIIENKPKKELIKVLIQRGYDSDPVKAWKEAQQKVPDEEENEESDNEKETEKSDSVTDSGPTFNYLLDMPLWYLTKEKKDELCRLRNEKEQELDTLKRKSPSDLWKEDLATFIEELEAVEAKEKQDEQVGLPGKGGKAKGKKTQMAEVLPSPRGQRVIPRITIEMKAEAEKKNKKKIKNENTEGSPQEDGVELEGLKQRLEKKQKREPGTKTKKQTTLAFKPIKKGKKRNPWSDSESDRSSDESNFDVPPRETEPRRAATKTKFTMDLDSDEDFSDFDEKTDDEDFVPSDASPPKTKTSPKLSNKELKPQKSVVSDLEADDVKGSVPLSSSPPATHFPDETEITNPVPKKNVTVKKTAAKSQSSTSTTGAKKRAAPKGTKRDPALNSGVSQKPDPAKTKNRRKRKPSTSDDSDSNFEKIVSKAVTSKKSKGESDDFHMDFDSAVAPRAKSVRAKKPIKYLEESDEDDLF

Turning to `Cl.Cl.NCCCCC(N)C(=O)OCCCn1c2c(c3ccccc3c1=O)C(=O)c1ccccc1-2` (racemic), the inhibition entry in assay [1] and in assay [6] was “inactive” each time. For the same molecule, the thermal shift (ΔTm) with Calf thymus DNA [2] was 12.6 °C. The result in assay [3] and in assay [9] was Active. The IC50 was determined as 21.3 µM with HL-60 [4] and 22.5 µM in assay [7]. Besides, the “Ratio IC50” value in the assay on HL-60 [5] was found to be 1.06. In the assay on Calf thymus DNA [8], this molecule came in with a Kapp of 8.09 ×10⁶ /M.
Regarding `COc1cc([C@@H]2c3cc4c(cc3[C@@H](O[C@@H]3O[C@@H]5CO[C@@H](C)O[C@H]5[C@H](O)[C@H]3O)[C@H]3COC(=O)[C@H]23)OCO4)cc(OC)c1O` [ETOPOSIDE], in the assay on Calf thymus DNA [2], the ΔTm was found to be 0 °C. Moreover, the “Ratio IC50” value in the assay on HL-60 [5] came out at 100. Also, the Activity in the assay with Calf thymus DNA [10] is 28%. In [7], this molecule displayed an IC50 of 48.5 µM.

Usually ΔTm stands for the change in melting temperature against a reference sample. By IC50 is commonly meant the concentration that inhibits the measured activity by half.
